Experimental findings from ChEMBL document CHEMBL4028906, “Allosteric Inhibitors of SHP2 with Therapeutic Potential for Cancer Treatment” (J Med Chem, 2017) are described below.

Test [1] is described as follows: Inhibition of SHP2 N58S mutant (unknown origin). More on the design: species or system Homo sapiens.
For test [2], the target named is T1, Tyrosine-protein phosphatase non-receptor type 11 (Homo sapiens) (UniProt Q06124).
T1 sequence (whole entry): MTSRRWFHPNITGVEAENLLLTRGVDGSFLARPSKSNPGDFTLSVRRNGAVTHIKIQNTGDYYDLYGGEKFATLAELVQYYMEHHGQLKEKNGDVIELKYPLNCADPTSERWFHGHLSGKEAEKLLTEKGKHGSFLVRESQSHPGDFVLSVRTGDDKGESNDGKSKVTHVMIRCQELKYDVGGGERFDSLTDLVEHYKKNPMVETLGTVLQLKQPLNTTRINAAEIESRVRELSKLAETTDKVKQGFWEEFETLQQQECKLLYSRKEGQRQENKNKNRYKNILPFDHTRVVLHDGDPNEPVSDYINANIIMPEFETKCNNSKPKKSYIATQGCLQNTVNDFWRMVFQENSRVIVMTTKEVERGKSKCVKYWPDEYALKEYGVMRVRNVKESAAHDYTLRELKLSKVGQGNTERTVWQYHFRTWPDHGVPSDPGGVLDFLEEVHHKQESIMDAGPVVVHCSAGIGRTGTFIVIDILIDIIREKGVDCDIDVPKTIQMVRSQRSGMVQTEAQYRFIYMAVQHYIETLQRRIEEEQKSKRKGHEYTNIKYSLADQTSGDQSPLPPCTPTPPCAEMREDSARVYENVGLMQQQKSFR
Nature of the test: Allosteric inhibition of SHP2 in human NCI-H1975 cells harboring EGFR T790M mutant assessed as downregulation of ERK1/2 phosphorylation at 10 uM after 2 hrs by DAPI-based fluorescence microscopic analysis. It counts as cell-based. In a few lines:
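NCI-H1975 cells grown overnight on coverslips, then 10 μM inhibitor for 2 h. Fixed in 4% PFA, permeabilized with 0.4% Triton X-100, BSA-blocked. Phospho-ERK1/2 antibody applied overnight at 4 °C, fluorescent secondary 1 h at room temperature, DAPI mount, fluorescence microscopy. Repeated at least three times.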

Structures are written as SMILES. Calls of active or inactive are those of the source. The rule behind the calls is not given here.

The term IC50 denotes the concentration needed to halve the response being measured. Low readings indicate greater potency in that assay, high ones weaker potency in that assay. Turning to `CC1(N)CCN(c2nc(-c3ccc4cc(Br)ccc4c3)cs2)CC1`, it took 1.2 µM to reach half-maximal inhibition in test [1] (IC50). Further, in test [2], the inhibition result is “Active”.
